Source: publication PMC2077835 (Drug metabolism and disposition: the biological fate of …, 2006)

Tests used:
CYP4A11 = CYP4A11 (Homo sapiens, UniProt Q02928); assay: Inhibition of P450 activities by DB289: lauric acid 12-hydroxylation; assay type: in vitro ADME; details: 3.0 μM DB289, pooled HLMs 0.25 mg/ml
Outline: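 Test compound (3.0 μM) was preincubated 0 and 15 min with pooled microsomes (0.25 mg/ml) and 2 mM NADPH (final concentrations). A P450-selective marker substrate was then added and marker activity measured. Reference selective chemical inhibitors were run for comparison (none for CYP4A11). Solvent-only controls.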

recombinant human CYP1A2 = recombinant human CYP1A2 (Homo sapiens, UniProt P05177); assay: Kinetics of M1 formation by recombinant CYP1A2; assay type: in vitro ADME
recombinant human CYP1A2, sequence (P05177 2-516 limits assumed): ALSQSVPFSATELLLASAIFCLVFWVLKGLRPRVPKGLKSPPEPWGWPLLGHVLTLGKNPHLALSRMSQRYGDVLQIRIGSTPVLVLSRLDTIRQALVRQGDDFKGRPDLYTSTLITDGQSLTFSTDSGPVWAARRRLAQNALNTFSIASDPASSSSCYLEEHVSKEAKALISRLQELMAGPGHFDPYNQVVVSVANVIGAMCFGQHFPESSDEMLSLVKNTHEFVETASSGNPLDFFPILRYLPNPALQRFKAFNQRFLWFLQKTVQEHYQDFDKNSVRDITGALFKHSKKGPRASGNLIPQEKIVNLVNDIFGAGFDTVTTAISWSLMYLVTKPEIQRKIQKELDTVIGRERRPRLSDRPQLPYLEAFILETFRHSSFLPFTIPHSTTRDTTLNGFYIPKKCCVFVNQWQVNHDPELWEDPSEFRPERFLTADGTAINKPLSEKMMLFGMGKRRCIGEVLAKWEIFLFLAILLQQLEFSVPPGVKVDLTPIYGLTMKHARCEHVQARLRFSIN
Outline: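 Recombinant P450 (10–50 pmol/ml) with substrate from 0.05 μM upward, under initial-rate conditions (<20% consumption). 250 μl at 37°C, started with NADPH after 5 min equilibration. Run times: 2 min for CYP1A1/1A2; 5 min for CYP1B1, 2J2 and 4F2; 15 min for CYP2C8, 4F3B and 4F12. M1 measured by LC/MS/MS. Mean of duplicates fitted to Michaelis-Menten; CLint = Vmax/Km.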

CYP4A11, sequence (Q02928 5-519): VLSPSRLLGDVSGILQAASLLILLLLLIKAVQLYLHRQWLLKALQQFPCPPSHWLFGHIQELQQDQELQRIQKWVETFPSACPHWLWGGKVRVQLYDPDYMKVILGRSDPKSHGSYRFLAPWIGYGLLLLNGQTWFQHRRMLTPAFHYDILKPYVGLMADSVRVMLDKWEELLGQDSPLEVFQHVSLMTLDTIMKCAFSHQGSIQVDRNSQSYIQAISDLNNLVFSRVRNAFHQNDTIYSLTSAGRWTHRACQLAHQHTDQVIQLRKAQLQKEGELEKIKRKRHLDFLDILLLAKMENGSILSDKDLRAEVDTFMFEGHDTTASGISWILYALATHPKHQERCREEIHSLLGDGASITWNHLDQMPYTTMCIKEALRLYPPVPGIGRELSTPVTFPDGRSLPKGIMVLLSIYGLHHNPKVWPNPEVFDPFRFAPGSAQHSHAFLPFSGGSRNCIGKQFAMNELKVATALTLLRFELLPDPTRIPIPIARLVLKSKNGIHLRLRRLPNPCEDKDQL

CON=C(N)c1ccc(-c2ccc(-c3ccc(C(N)=NOC)cc3)o2)cc1 [DB289, 2,5-bis(4-amidinophenyl)furan-bis-O-methylamidoxime]
inhibition of CYP4A11 activity (CYP4A11): minimal to no inhibition | efficiency of CYP1A2 relative to CYP3A4, 2D6, 2E1, or 3A5 (intrinsic or maximal clearance) (recombinant human CYP1A2): ≥ 300 fold
